ChEMBL document CHEMBL1629676, “Inhibitory and bactericidal activities of daptomycin, vancomycin, and teicoplanin against methicillin-resistant Staphylococcus aureus isolates collected from 1985 to 2007” (2009)
Converted amounts (≈) assume the structure as drawn.

Columns and labels:
[1] = system: Staphylococcus aureus; test: Antimicrobial activity against methicillin-resistant Staphylococcus aureus by broth dilution assay; format: functional
[2] = system: Staphylococcus aureus; test: Antimicrobial activity against methicillin-resistant Staphylococcus aureus assessed as >=3log10 CFU/ml reduction in bacterial growth after 24 to 48 hrs by CLSI method; format: functional
Procedure, shortened: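 MBC per CLSI: entire 0.1 ml from the MIC well and from wells 4 dilutions above the MIC spread on blood agar, dried 20 min, then spread evenly; incubated 35 to 37°C for 24 to 48 h. MBC taken as the lowest dilution giving ≥99.9% (≥3-log10 CFU/ml) reduction versus the growth control count.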

| Structure (SMILES) | MIC50 [1] [µg/mL] | MIC90 [1] [µg/mL] | MBC50 [2] [µg/mL] | MBC90 [2] [µg/mL] |
| --- | --- | --- | --- | --- |
| CC(=O)N[C@@H]1[C@H](Oc2c3cc4cc2Oc2ccc(cc2Cl)[C@@H](O[C@@H]2O[C@@H](CO)[C@@H](O)[C@H](O)[C@@H]2NC(C)=O)[C@@H]2NC(=O)[C@H](NC(=O)[C@@H]4NC(=O)[C@H]4NC(=O)[C@@H](Cc5ccc(c(Cl)c5)O3)NC(=O)[C@H](N)c3ccc(O)c(c3)Oc3cc(O)cc4c3)c3ccc(O)c(c3)-c3c(O[C@H]4O[C@H](CO)[C@@H](O)[C@@H](O)[C@@H]4O)cc(O)cc3[C@@H](C(=O)O)NC2=O)O[C@@H](CO)[C@@H](O)[C@@H]1O | 1 (≈ 0.566 µM) | 1 (≈ 0.566 µM) | 2 (≈ 1.13 µM) | 32 (≈ 18.1 µM) |
| CCCCCCCCCC(=O)N[C@@H](Cc1c[nH]c2ccccc12)C(=O)N[C@H](CC(N)=O)C(=O)N[C@@H](CC(=O)O)C(=O)N[C@@H]1C(=O)NCC(=O)N[C@@H](CCCN)C(=O)N[C@@H](CC(=O)O)C(=O)N[C@H](C)C(=O)N[C@@H](CC(=O)O)C(=O)NCC(=O)N[C@H](CO)C(=O)N[C@@H]([C@H](C)CC(=O)O)C(=O)N[C@@H](CC(=O)c2ccccc2N)C(=O)O[C@@H]1C | 0.5 (≈ 0.309 µM) | 0.5 (≈ 0.309 µM) | 0.5 (≈ 0.309 µM) | 1 (≈ 0.617 µM) |
| CN[C@H](CC(C)C)C(=O)N[C@H]1C(=O)N[C@@H](CC(N)=O)C(=O)N[C@H]2C(=O)N[C@H]3C(=O)N[C@H](C(=O)N[C@H](C(=O)O)c4cc(O)cc(O)c4-c4cc3ccc4O)[C@H](O)c3ccc(c(Cl)c3)Oc3cc2cc(c3O[C@@H]2O[C@H](CO)[C@@H](O)[C@H](O)[C@H]2O[C@H]2C[C@](C)(N)[C@H](O)[C@H](C)O2)Oc2ccc(cc2Cl)[C@H]1O [VANCOMYCIN] | 1 (≈ 0.69 µM) | 1 (≈ 0.69 µM) | 1 (≈ 0.69 µM) | 1 (≈ 0.69 µM) |
